Measurements published in ChEMBL document CHEMBL4043094, “Azobenzene-containing photoswitchable proteasome inhibitors with selective activity and cellular toxicity” (Bioorg Med Chem, 2017).

Columns and labels:
[1] = Inhibition of caspase-like activity of 20S proteasome in rabbit 20S proteasome pre-incubated for 10 mins before Suc-Leu-Leu-Val-Tyr-AMC substrate addition and measured after 2 hrs by fluorescence assay; design: species or system Oryctolagus cuniculus
Outline: (§1)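 IC50 (nM) was determined for each compound twice: in its non-irradiated form and again after light irradiation.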

[2] = Inhibition of chymotrypsin-like activity of 20S proteasome in rabbit 20S proteasome pre-incubated for 10 mins before Suc-Leu-Leu-Val-Tyr-AMC substrate addition and measured after 2 hrs by fluorescence assay; design: species or system Oryctolagus cuniculus; outline: as §1
MCF-10A = assay: Cytotoxicity against human MCF10A cells at 5000 nM incubated for 48 hrs by 7AAD dye based flow cytometry; format: cell-based; conditions: 5 µM
HCT-116 = assay: Cytotoxicity against human HCT116 cells incubated for 48 hrs by 7AAD dye based flow cytometry; format: functional; conditions: HCT-116, 48 h, read-out: LD50 (the source's name)
Outline: (§2)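 Apoptosis dose-response over 48 h treatment. Each inhibitor was tested in two forms: the thermally adapted trans state and the cis photostationary state.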

MDA-MB-468 = assay: Cytotoxicity against human MDA-MB-468 cells incubated for 48 hrs by 7AAD dye based flow cytometry; format: functional; conditions: MDA-MB-468, 48 h, read-out: LD50 (the source's name); outline: as §2
[3] = Stability in DMSO; format: physicochemical
[4] = Cytotoxicity against human MCF10A cells incubated for 48 hrs by 7AAD dye based flow cytometry; format: cell-based, MCF-10A; conditions: read-out: LD50

IC50 [1]	IC50 [2]	Structure (SMILES)	Activity (MCF-10A)	CC50 (HCT-116)	CC50 (MDA-MB-468)	Stability [3]	CC50 at 48 h [4]
1630 nM	249 nM	Cc1cc(C)cc(/N=N\c2cccc(C(=O)N[C@H](C(=O)N[C@@H](CC(C)C)B3OC4C[C@@H]5C[C@@H](C5(C)C)[C@]4(C)O3)[C@@H](C)O)c2)c1 (stereo not given in full)					
214 nM	41 nM	Cc1cc(C)cc(/N=N\c2ccc(C[C@H](NC(=O)OC(C)(C)C)C(=O)N[C@@H](CC(C)C)B3OC4C[C@@H]5C[C@@H](C5(C)C)[C@]4(C)O3)cc2)c1 (stereo not given in full)					
759 nM	84 nM	CC(C)C[C@H](NC(=O)[C@@H](NC(=O)c1cccc(/N=N\c2ccccc2)c1)[C@@H](C)O)B1OC2C[C@@H]3C[C@@H](C3(C)C)[C@]2(C)O1 (stereo not given in full)					
107 nM	10 nM	CC(C)C[C@H](NC(=O)[C@H](Cc1ccc(/N=N/c2ccccc2)cc1)NC(=O)OC(C)(C)C)B1OC2C[C@@H]3C[C@@H](C3(C)C)[C@]2(C)O1 (stereo not given in full)					
498 nM	22 nM	CC(C)C[C@H](NC(=O)[C@@H](NC(=O)c1cccc(/N=N/c2ccc(-c3ccccc3)cc2)c1)[C@@H](C)O)B1OC2C[C@@H]3C[C@@H](C3(C)C)[C@]2(C)O1 (stereo not given in full)					
1620 nM	55 nM	Cc1cc(C)cc(/N=N/c2cccc(C(=O)N[C@H](C(=O)N[C@@H](CC(C)C)B3OC4C[C@@H]5C[C@@H](C5(C)C)[C@]4(C)O3)[C@@H](C)O)c2)c1 (stereo not given in full)					
211 nM	53 nM	Cc1cc(C)cc(/N=N/c2ccc(C[C@H](NC(=O)OC(C)(C)C)C(=O)N[C@@H](CC(C)C)B3OC4C[C@@H]5C[C@@H](C5(C)C)[C@]4(C)O3)cc2)c1 (stereo not given in full)					
868 nM	17 nM	CC(C)C[C@H](NC(=O)[C@@H](NC(=O)c1cccc(/N=N/c2ccccc2)c1)[C@@H](C)O)B1OC2C[C@@H]3C[C@@H](C3(C)C)[C@]2(C)O1 (stereo not given in full)					
727 nM	29 nM	CC(C)C[C@H](NC(=O)[C@@H](NC(=O)c1cccc(/N=N\c2ccc(-c3ccccc3)cc2)c1)[C@@H](C)O)B1OC2C[C@@H]3C[C@@H](C3(C)C)[C@]2(C)O1 (stereo not given in full)					
110 nM	12 nM	CC(C)C[C@H](NC(=O)[C@H](Cc1ccc(/N=N\c2ccccc2)cc1)NC(=O)OC(C)(C)C)B1OC2C[C@@H]3C[C@@H](C3(C)C)[C@]2(C)O1 (stereo not given in full)					
76 nM	5 nM	CC(C)C[C@H](NC(=O)[C@H](Cc1ccccc1)NC(=O)c1cnccn1)B(O)O [BORTEZOMIB]					
59 nM	10 nM	CC(C)C[C@H](NC(=O)[C@@H](NC(=O)c1cccc(-c2ccccc2)n1)[C@@H](C)O)B(O)O [DELANZOMIB]					

Structure (SMILES)	IC50 [1]	IC50 [2]	Activity (MCF-10A)	CC50 (HCT-116)	CC50 (MDA-MB-468)	Stability [3]	CC50 at 48 h [4]
CC(C)C[C@H](NC(=O)[C@H](Cc1ccc(/N=N/c2ccc(-c3ccccc3)cc2)cc1)NC(=O)OC(C)(C)C)B1OC2C[C@@H]3C[C@@H](C3(C)C)[C@]2(C)O1 (stereo not given in full)	460 nM	11 nM	Non-Toxic	1030 nM	246 nM		
CC(C)C[C@H](NC(=O)[C@H](Cc1ccc(/N=N\c2ccc(-c3ccccc3)cc2)cc1)NC(=O)OC(C)(C)C)B1OC2C[C@@H]3C[C@@H](C3(C)C)[C@]2(C)O1 (stereo not given in full)	303 nM	54 nM		212 nM	144 nM	> 48 h	683 nM
